Results reported in publication PMC4324418 (ACS Chemical Neuroscience, 2014).

What was measured:
rat M1 receptor = test: Calcium mobilization, selectivity; assay type: cell-based
Summary of the method: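 Cells were seeded at 15000/well in DMEM with 10% dialyzed FBS, 20 mM HEPES and 1 mM pyruvate, then cultured overnight at 37 °C/5% CO2. M2 and M4 lines were cotransfected with Gqi5. Cells were loaded with 1 μM Fluo-4AM (HBSS, 20 mM HEPES, 2.5 mM probenecid, pH 7.4) for 50 min at 37 °C. ACh was added 140 s after test compound. Calcium signal was expressed as % of the 10 μM ACh maximum.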

rat M4 receptor = target: T1, rat M4 receptor (Rattus norvegicus, UniProt P08485); test: [3H]NMS radioligand binding, modulation of ACh affinity; conditions: ACh displacement of [3H]NMS, modulator 300 nM to 10 μM
T1 sequence (P08485 1-478): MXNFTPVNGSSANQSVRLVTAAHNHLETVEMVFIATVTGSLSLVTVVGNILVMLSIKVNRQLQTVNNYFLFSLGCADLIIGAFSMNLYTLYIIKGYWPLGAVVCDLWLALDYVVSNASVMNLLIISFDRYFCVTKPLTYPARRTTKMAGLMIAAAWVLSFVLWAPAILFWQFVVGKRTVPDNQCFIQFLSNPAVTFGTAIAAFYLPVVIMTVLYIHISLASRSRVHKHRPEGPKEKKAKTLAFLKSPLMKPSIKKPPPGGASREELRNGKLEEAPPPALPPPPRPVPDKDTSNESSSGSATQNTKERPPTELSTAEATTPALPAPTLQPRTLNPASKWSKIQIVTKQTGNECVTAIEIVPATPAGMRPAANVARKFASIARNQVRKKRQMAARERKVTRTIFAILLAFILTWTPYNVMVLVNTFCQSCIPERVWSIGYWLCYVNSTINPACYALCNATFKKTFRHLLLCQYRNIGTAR
Summary of the method: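 Membranes came from CHO cells expressing rat M4 cotransfected with Gqi5, homogenized in 50 mM Tris-HCl/0.9% NaCl, pH 7.4. Membranes (10 μg/well) were incubated with 300 pM [3H]NMS, fixed modulator (300 nM–10 μM) or vehicle, and ACh (1 nM–1 mM) for 3 h at room temperature with shaking. Buffer was 100 mM NaCl, 10 mM MgCl2, 20 mM HEPES, […], pH 7.4. Nonspecific binding was set with 10 μM atropine. Bound ligand was filtered and counted; n ≥ 2. Cooperativity was fitted with the […].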

[1] = test system: 57 GPCRs, ion channels, and transporters; test: Ricerca lead profiling screen, radioligand binding panel; conditions: 10 μM
[2] = Biotransformation in cryopreserved rat hepatocytes; assay type: in vitro ADME; conditions: male, Sprague–Dawley rat (data not shown)
[3] = Amphetamine-induced hyperlocomotion in wild-type mice; assay type: in vivo, mouse; conditions: mouse, brain, ip, WT mice
wild-type mice [4] = test: as above; assay type: in vivo, mouse; conditions: WT mice, amphetamine […] SC
M4 KO mice [5] = test: MK-801-induced hyperlocomotion in M4 KO mice; assay type: in vivo, mouse
Summary of the method: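 Wild-type and M4 KO mice were habituated 90 min in a photobeam open field. They then received vehicle (10% Tween 80 IP), followed 30 min later by saline or MK-801 IP, and activity was recorded for 120 min. Distance traveled was binned per 5 min. Totals covered t = 120 to 240 min and were analyzed by ANOVA with Bonferroni post hoc tests.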

wild-type mice [6] = assay type: in vivo, mouse; conditions: data not shown
Summary of the method: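 Wild-type mice received vehicle (10% Tween 80, IP) or test compound (30 mg/kg IP). Thirty minutes later they received saline (IP) or MK-801 (0.3 mg/kg IP).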

M4 KO mice [7] = test: Touchscreen pairwise visual discrimination task, M4 KO mice; assay type: in vivo, mouse
Summary of the method: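 Mice aged 8–11 weeks were held at ~85% free-feeding weight, with water freely available. They were trained on touchscreen nosepoke discrimination (60 trials or 60 min) to ≥85% accuracy on 3 consecutive days. Next day: vehicle (10% Tween 80 IP) or test compound (3–30 mg/kg IP) 60 min pre-test, then saline or MK-801 (0.1–0.3 mg/kg IP) 30 min later. Mice were retested drug-free 24 h later. Analysis: ANOVA with Bonferroni tests.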

wild-type mice [8] = test: Contextual fear conditioning, four-shock, MK-801-induced deficit; assay type: in vivo, mouse
Summary of the method: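 Subjects were wild-type and M4 KO mice, 8–11 weeks old, handled for 3 days and saline-injected 1 day before conditioning. Vehicle (10% Tween 80 in water, IP) or test compound (3–10 mg/kg IP) was given 30 min before saline or MK-801 (0.1–0.3 mg/kg IP). Mice entered the chamber 30 min later for a four-shock conditioning trial. Percent freezing was scored 24 h later, drug-free.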

wild-type mice [9] = test: Modified Irwin neurological test battery; assay type: in vivo, mouse; conditions: 10–30 mg/kg
[10] = Pharmacokinetic and brain distribution studies in mice; conditions: for AUC(0-t) / Cmax / Tmax: male, C57BL/6, mouse, in vivo
[11] = M4 KO, VU0467154 10.0 mg/kg IP + MK-801 0.30 mg/kg IP
[12] = M4 KO, VU0467154 10.0 mg/kg IP + vehicle

Cc1nnc2sc(C(=O)NCc3ccc(S(=O)(=O)C(F)(F)F)cc3)c(N)c2c1C [VU0467154, 5-amino-3,4-dimethyl-N-(4-((trifluoromethyl)sulfonyl)benzyl)thieno[2,3-c]pyridazine-6-carboxamide]
potentiation of ACh response (calcium response) (rat M1 receptor): lack of a calcium response
increase in M4 affinity for ACh (α) (rat M4 receptor): 14.5 fold
log α (binding cooperativity with ACh) (rat M4 receptor): 1.16 ± 0.06
displacement of the radioligand ([1]; all targets included in this panel): ≤ 30%
displacement of the radioligand ([1]; majority of targets): ≤ 20%
turnover in hepatocytes [2]: low turnover
concentration at 2.5 h ([3]; 0.3 mg/kg, mean Cbrain, 0.3 mg/kg IP, at 2.5 h postadministration): 0.024 µM
concentration at 2.5 h ([3]; 0.3 mg/kg, mean Cbrain,u, 0.3 mg/kg IP, 2.5 h, in vitro mouse fubrain 0.014): 0.0003 µM
concentration at 2.5 h ([3]; 3 mg/kg, mean Cbrain, 3 mg/kg IP, at 2.5 h postadministration): 0.157 µM
concentration at 2.5 h ([3]; 3 mg/kg, mean Cbrain,u, 3 mg/kg IP, 2.5 h, in vitro mouse fubrain 0.014): 0.0022 µM
concentration at 2.5 h ([3]; 10 mg/kg, mean Cbrain, 10 mg/kg IP, at 2.5 h postadministration): 0.398 µM
concentration at 2.5 h ([3]; 10 mg/kg, mean Cbrain,u, 10 mg/kg IP, 2.5 h, in vitro mouse fubrain 0.014): 0.0056 µM
concentration at 2.5 h ([3]; 30 mg/kg, mean Cbrain,u, 30 mg/kg IP, 2.5 h, in vitro mouse fubrain 0.014): 0.0081 µM
mean reversal of AHL (wild-type mice [4]; 0.3 mg/kg IP): 3.7%
mean reversal of AHL (wild-type mice [4]; 1 mg/kg IP): 41.6%
mean reversal of AHL (wild-type mice [4]; 3 mg/kg IP): 70.4%
mean reversal of AHL (wild-type mice [4]; 10 mg/kg IP): 81.5%
mean reversal of AHL (wild-type mice [4]; 30 mg/kg IP): 90.7%
effect on MK-801-induced hyperlocomotion (M4 KO mice [5]): had no effect on the time course of MK-801-induced hyperlocomotion
serotonin utilization in the NAS and CP (wild-type mice [6]): Neither single nor combined administration of VU0467154 with MK-801 altered serotonin utilization
reversal of MK-801-induced pairwise discrimination deficit (M4 KO mice [7]; M4 KO mice): did not reverse the MK-801-induced pairwise discrimination deficit
response accuracy on the test day (M4 KO mice [7]; M4 KO, MK-801 in combination with VU0467154 (vehicle 91%)): 64%
correct reward collection latency (M4 KO mice [7]; [11]): 1.57 ± 0.07 s
correct touch latency (M4 KO mice [7]; [11]): 8.45 ± 1.57 s
time to complete 60 trials (M4 KO mice [7]; [11]): 1120 ± 95.5 s
correct reward collection latency (M4 KO mice [7]; [12]): 3.19 ± 0.73 s
correct touch latency (M4 KO mice [7]; [12]): 22.81 ± 8.86 s
time to complete 60 trials (M4 KO mice [7]; [12]): 2080 ± 384.9 ^e s
effect on contextual fear conditioning (wild-type mice [8]; VU0467154 alone, four-shock): had no effect on contextual fear conditioning
reversal of MK-801-induced deficits in the acquisition of contextual fear conditioning (wild-type mice [8]; pretreatment 3–10 mg/kg): dose-dependently reversed
autonomic and somatosensory side effects (wild-type mice [9]): did not exhibit autonomic and somatosensory side effects
AUC(0-t) ([10]; ip, 3 mg/kg): 9.2 µM·h
Cmax ([10]; ip, 3 mg/kg): 2 µM
Tmax ([10]; ip, 3 mg/kg): 1 h
AUC(0-t) ([10]; ip, 10 mg/kg): 39 µM·h
Cmax ([10]; ip, 10 mg/kg): 5.6 µM
Tmax ([10]; ip, 10 mg/kg): 0.5 h
Tmax ([10]; ip, 30 mg/kg): 0.5 h
AUC(0-t) ([10]; po, 10 mg/kg): 46 µM·h
Cmax ([10]; po, 10 mg/kg): 7.6 µM
Tmax ([10]; po, 10 mg/kg): 1 h
AUC(0-t) ([10]; po, 30 mg/kg): 66 µM·h
Cmax ([10]; po, 30 mg/kg): 11 µM
Tmax ([10]; po, 30 mg/kg): 1 h
brain AUC0–24h ([10]; mouse, IP 3 mg/kg, brain): 5.9 µM·h
